Source: ChEMBL document CHEMBL1126933, “Syntheses and biological activities of potent potassium channel openers derived from (+/-)-2-oxo-1-pyridin-3-yl-cyclohexanecarbothioic acid methylamide: new potassium channel openers” (1993)

Organism: Rattus norvegicus
Test: In vitro relaxation of de-endothelialized rat aortic strips toned with 20 mM KCl
Assay type: functional
Conditions: Aorta
Outline: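 Rat aortic rings cut into transverse strips, endothelium removed by gentle rubbing. Strips held in Krebs bicarbonate buffer at 37 °C, gassed with 95% O2/5% CO2, isometric tension recorded. Equilibrated 90 min at 2 g resting tension, then contracted with 20 mmol KCl. At maximal contraction, relaxation measured by cumulative concentration-response, each next concentration added once the previous one reached maximal effect.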

Row | SMILES | IC90 [nM]
1 | C/N=C(/S)[C@@]1(c2cccnc2)CCCC[C@@H]1CCNS(=O)(=O)c1ccc([N+](=O)[O-])cc1 | 300
2 | C/N=C(/S)[C@@]1(c2cccnc2)CCCC[C@@H]1CCNS(=O)(=O)c1ccc(F)cc1 | 7
3 | CNC(=S)[C@@]1(c2cccnc2)CCCC[C@@H]1CCNS(=O)(=O)c1ccc(OC)cc1 | 300
4 | C/N=C(/S)[C@@]1(c2cccnc2)CCCC[C@@H]1CCNC(=O)c1ccc(F)cc1 | 500
5 | C/N=C(/S)C1(c2cccnc2)CCCC/C1=C\CSc1ccccc1 (centres undefined) | 3
6 | C/N=C(/S)[C@@]1(c2cccnc2)CCCC[C@@H]1CCNS(=O)(=O)c1ccc(Cl)cc1 | 30
7 | C/N=C(/S)C1(c2cccnc2)CCCCC1=O (centres undefined) | 800
8 | C/N=C(/NCC[C@H]1CCCC[C@@]1(/C(S)=N\C)c1cccnc1)NS(=O)(=O)c1ccccc1 | 300
9 | CNC(=S)[C@@]1(c2cccnc2)CCCC[S+]1[O-] (some centres undefined) | 400
10 | C/N=C(/S)[C@@]1(c2cccnc2)CCCC[C@@H]1CCNC(=O)Cc1ccccc1 | 300
11 | C/N=C(/S)C1(c2cccnc2)CCCC/C1=C\C=N\OCc1ccc(F)cc1 (centres undefined) | 100
12 | C/N=C(/S)[C@@]1(c2cccnc2)CCCC[C@@H]1CCOC(=O)c1ccc(F)cc1 | 100
13 | C/N=C(/S)C1(c2cccnc2)CCCC/C1=C\COc1ccc([N+](=O)[O-])cc1 (centres undefined) | 100
14 | C/N=C(/S)C1(c2cccnc2)CCCC/C1=C\CO (centres undefined) | 10000
15 | C/N=C(/S)C1(c2cccnc2)CCCC/C1=C\C=N\OCC(O)CO (centres undefined) | 3000
16 | C/N=C(/S)C1(c2cccnc2)CCCC/C1=C\COc1ccccc1 (centres undefined) | 65
17 | C/N=C(/S)[C@@]1(c2cccnc2)CCCC[C@@H]1CCNS(=O)(=O)c1ccc(F)c(F)c1 | 10
18 | C/N=C(/S)C1(c2cccnc2)CCCC/C1=C\C=O (centres undefined) | 8000
19 | CNC(=S)[C@@]1(c2cccnc2)CCCC[C@@H]1CC(=O)OC | 300
20 | C/N=C(/S)C1(c2cccnc2)CCCC/C1=C\COc1ccc(O)cc1 (centres undefined) | 300
21 | C/N=C(/S)[C@@]1(c2cccnc2)CCCC[C@@H]1CCNS(=O)(=O)c1cccnc1 | 3

Further lines, results first:

Row | IC90 [nM] | SMILES
22 | 130 | C/N=C(/S)[C@@]1(c2cccnc2)CCCC[C@@H]1CCNC(C)=O
23 | 3 | C/N=C(/S)[C@@]1(c2cccnc2)CCCC[C@@H]1CCNc1ccccc1
24 | 170 | C/N=C(/S)[C@@]1(c2cccnc2)CCCC[C@@H]1CCNS(C)(=O)=O
25 | 100 | C/N=C(/S)[C@@]1(c2cccnc2)CCCC[C@@H]1C/C=C/c1ccccc1
26 | 100 | C/N=C(/S)[C@@]1(c2cccnc2)CCCC[C@@H]1CCN1C(=O)COCC1=O
27 | 300 | C/N=C(/S)[C@@]1(c2cccnc2)CCCC[C@@H]1CCNC(=O)C(C)C
28 | 10000 | C/N=C(/S)C1(c2cccnc2)CCCC/C1=C\C#N (centres undefined)
29 | 300 | C/N=C(/S)[C@@]1(c2cccnc2)CCCC[C@@H]1CC#N
30 | 30 | C/N=C(/NCC[C@H]1CCCC[C@@]1(/C(S)=N\C)c1cccnc1)NS(C)(=O)=O
31 | 30 | C/N=C(/S)[C@@]1(c2cccnc2)CCCC[C@@H]1CCOC(C)=O
32 | 1700 | C/N=C(/S)[C@@]1(c2cccnc2)CCCC[C@@H]1CCO
33 | 300 | C/N=C(/S)[C@@]1(c2cccnc2)CCCC[C@@H]1CCNC(=O)c1ccccc1
34 | 30 | C/N=C(/S)[C@@]1(c2cccnc2)CCCC[C@@H]1C/C=N/OCc1ccccc1
35 | 10000 | C/N=C(/S)[C@@]1(c2cccnc2)CCCC[C@@H]1CCN
36 | 10 | C/N=C(/S)[C@@]1(c2cccnc2)CCCC[C@@H]1C/C=C/c1ccc(F)cc1
37 | 0.3 | C/N=C(/S)[C@@]1(c2cccnc2)CCCC[C@@H]1CCNS(=O)(=O)c1ccccc1
38 | 1 | C/N=C(/S)[C@@]1(c2cccnc2)CCCC[C@@H]1CCNS(=O)(=O)c1cccs1
39 | 30 | C/N=C(/S)[C@@]1(c2cccnc2)CCCC[C@@H]1CCOC(=O)c1ccccc1
